According to article PMC9303875 (Clinical Pharmacology in Drug Development, 2022):
Where two headings read alike, the source gives them in different places. Marks after values point to notes of the source that are not given here.

How the values were obtained:
[1] = tested on: plasma 2-HG; assay: Plasma 2-HG pharmacodynamics in patients with newly diagnosed mIDH1/2 AML; assay type: in vivo, human; conditions: for reduction of mean trough plasma 2-HG concentrations (up to): after multiple doses, combined with chemotherapy; for mean reduction in plasma 2-HG concentration: enasidenib started C1D1, by induction C1D14
In short: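 Plasma was sampled within 30 min predose and at 0.5, 2, 4, 6, 8 (and 24, per footnote) h on induction C1D1/C1D14 and consolidation C1D1; the delayed-start cohort was sampled on C1D8/C1D21. 2-HG was measured by surrogate-analyte (¹³C₅ 2-HG) LC-MS/MS, LLOQ 30 ng/mL, with BLQ set to LLOQ. AUEC0-8, AUEC0-24, BAUEC0-24 and Rtrough used actual times. C1D14 reductions were grouped by best overall response: CR; IR (CRi, CRp, MLFS, PR); NR (SD, PD).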

[2] = tested on: bone marrow 2-HG; assay: Bone marrow 2-HG pharmacodynamics in patients with newly diagnosed mIDH1/2 AML; assay type: in vivo, human; conditions: after multiple doses; combined with chemotherapy
In short: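 Bone marrow aspirates from patients on oral ivosidenib or enasidenib once daily plus chemotherapy. 2-HG was quantified by LC-MS/MS using a qualified surrogate analyte method, with ¹³C₅ 2-HG as the surrogate for calibrators and QCs. LLOQ was 10 ng/mL, and BLQ values were set to LLOQ. Percentage reduction from baseline was computed using actual times relative to dosing.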

[3] = tested on: advanced mIDH2 hematologic malignancies; conditions: cited from earlier work
[4] = assay type: in vivo, human; conditions: for time to steady-state PK based on Ctrough: continuous once-daily dosing combined with chemotherapy
In short: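 Samples were taken predose and 0.5–8 h (24 h per footnote) post-dose with once-daily dosing. AUC0-24, Cmax, tmax and Ctrough were derived using actual times, and predose BLQ values were set to 0. Accumulation ratio was C1D14/C1D1 or C1D21/C1D8 of induction. Steady state was judged from Ctrough across cycles, and consolidation data pooled both regimens (ME or ARA-C).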

[5] = tested on: IDH2-R172; conditions: preclinical and in vitro data; cited from earlier work
[6] = cited from earlier work
[7] = tested on: 2-HG; conditions: cited from earlier work; for plasma 2-HG reduction from baseline, maximum / plasma 2-HG reduction from baseline, median: enasidenib 100 mg once daily
[8] = tested on: mIDH1 R/R AML; conditions: patients with mIDH1 R/R AML; ivosidenib 500 mg once daily; cited from earlier work
[9] = tested on: 2-HG; conditions: ivosidenib 500 mg once daily single agent, cited from earlier work
[10] = tested on: CYP3A4; conditions: healthy participants; cited from earlier work
[11] = cited from earlier work; remark: listed apart in the source
[12] = enasidenib 100 mg QD + chemotherapy, Consolidation C1D1
[13] = enasidenib 100 mg QD starting day 1 + chemotherapy, Induction C1D1
[14] = enasidenib 100 mg QD starting day 1 + chemotherapy, Induction C1D14
[15] = enasidenib 100 mg QD starting day 8 + chemotherapy, Induction C1D8
[16] = enasidenib 100 mg QD starting day 8 + chemotherapy, Induction C1D21
[17] = ivosidenib 500 mg QD + chemotherapy, Consolidation C1D1
[18] = ivosidenib 500 mg QD + chemotherapy, Induction C1D1
[19] = ivosidenib 500 mg QD + chemotherapy, Induction C1D14
[20] = ivosidenib 500 mg QD + chemotherapy, Induction C1D14 / induction C1D1

## CC(C)(O)CNc1nc(Nc2ccnc(C(F)(F)F)c2)nc(-c2cccc(C(F)(F)F)n2)n1 [Enasidenib, enasidenib]
[1]
  reduction of mean trough plasma 2-HG concentrations (up to): ≤ 99%
[1]; [12]
  %BAUEC0-24 (percentage reduction of plasma 2-HG based on AUEC0-24), mean (RSD%): 80.6 (25.1); 21%
  %Rtrough (percentage reduction of plasma 2-HG at the end of a dosing interval), mean (RSD%): 77.1 (37.8); 21%
  Plasma 2-HG AUEC0-24, mean (RSD%): 1800 (116.1); 21 ng • h/mL
[1]; [13]
  %BAUEC0-24 (percentage reduction of plasma 2-HG based on AUEC0-24), mean (RSD%): 18.7 (108.0); 57%
  %Rtrough (percentage reduction of plasma 2-HG at the end of a dosing interval), mean (RSD%): 37.8 (68.2); 57%
[1]; [14]
  %BAUEC0-24 (percentage reduction of plasma 2-HG based on AUEC0-24), mean (RSD%): 85.0 (24.7); 45%
  %Rtrough (percentage reduction of plasma 2-HG at the end of a dosing interval), mean (RSD%): 84.7 (24.6); 45%
  Plasma 2-HG AUEC0-24, mean (RSD%): 2030 (134.4); 45 ng • h/mL
[1]; [15]
  %BAUEC0-24 (percentage reduction of plasma 2-HG based on AUEC0-24), mean (RSD%): 73.9 (28.1); 16%
  %Rtrough (percentage reduction of plasma 2-HG at the end of a dosing interval), mean (RSD%): 82.8 (18.0); 16%
  Plasma 2-HG AUEC0-24, mean (RSD%): 3960 (72.5); 16 ng • h/mL
[1]; [16]
  %BAUEC0-24 (percentage reduction of plasma 2-HG based on AUEC0-24), mean (RSD%): 83.1 (34.6); 15%
  %Rtrough (percentage reduction of plasma 2-HG at the end of a dosing interval), mean (RSD%): 82.3 (40.5); 15%
  Plasma 2-HG AUEC0-24, mean (RSD%): 1670 (130.2); 15 ng • h/mL
[1]; patients with IDH2-R140 mutations (n = 41)
  mean reduction in plasma 2-HG concentration: 89.3%
[1]; patients with IDH2-R172 mutations (n = 14)
  mean reduction in plasma 2-HG concentration: 76.9%
[1]; enasidenib starting on induction C1D1, following the first enasidenib dose
  arithmetic mean percentage reduction of plasma 2-HG based on BAUEC0-8: 7.1%
[1]; enasidenib starting on induction C1D8, at C1D8
  reduction in plasma 2-HG AUEC0-8: 71.6%
[1]; in this study, enasidenib combined with chemotherapy
  median 2-HG reduction: > 75%
[2]
  reduction of mean trough bone marrow 2-HG concentrations (up to): up to 99%
[3]; all patients receiving enasidenib 100 mg once daily
  ORR: 38.5%
[3]; enasidenib 100 mg once daily, patients with IDH2-R140 mutations
  ORR: 35.4%
[3]; enasidenib 100 mg once daily, patients with IDH2-R172 mutations
  ORR: 53.3%
[4]
  time to steady-state PK based on Ctrough: ≤ 14 days
[4]; [12]
  Racc AUC0-24 (accumulation ratio based on AUC0-24), mean (SD): 7.93 (4.29); 18
  Racc Cmax (accumulation ratio based on Cmax), mean (SD): 7.15 (4.59); 24
[5]
  potency against IDH2-R172 compared with IDH2-R140: less potent
[6]; enasidenib single agent
  terminal half-life: ≈ 137 hours
  time to steady state: ≤ 29 days
[6]; once-daily administration, ref data on file
  accumulation: ≈ 10 fold
[7]; IDH2-R140Q mutations
  plasma 2-HG reduction from baseline, maximum: 99%
  plasma 2-HG reduction from baseline, median: 93%
[7]; IDH2-R172K mutations
  plasma 2-HG reduction from baseline, maximum: 94%
  plasma 2-HG reduction from baseline, median: 28%
[7]; enasidenib dose of 100 mg
  median reduction in 2-HG concentrations from baseline: 90.4%
[7]; enasidenib doses of <100 mg
  median reduction in 2-HG concentrations from baseline: 92.4%
[7]; enasidenib doses of >100 mg
  median reduction in 2-HG concentrations from baseline: 93.1%

## N#Cc1ccnc(N2C(=O)CC[C@H]2C(=O)N(c2cncc(F)c2)[C@H](C(=O)NC2CC(F)(F)C2)c2ccccc2Cl)c1 [Ivosidenib, ivosidenib]
[1]
  reduction of mean trough plasma 2-HG concentrations (up to): ≤ 99%
[1]; [17]
  %BAUEC0-24 (percentage reduction of plasma 2-HG based on AUEC0-24), mean (RSD%): 91.0 (16.9); 28%
  %Rtrough (percentage reduction of plasma 2-HG at the end of a dosing interval), mean (RSD%): 90.7 (17.2); 28%
  Plasma 2-HG AUEC0-24, mean (RSD%): 1090 (39.8); 29 ng • h/mL
[1]; [18]
  %BAUEC0-24 (percentage reduction of plasma 2-HG based on AUEC0-24), mean (RSD%): 53.0 (30.5); 48^b %
  %Rtrough (percentage reduction of plasma 2-HG at the end of a dosing interval), mean (RSD%): 80.8 (28.1); 48^b %
[1]; [19]
  %BAUEC0-24 (percentage reduction of plasma 2-HG based on AUEC0-24), mean (RSD%): 90.0 (23.8); 46%
  %Rtrough (percentage reduction of plasma 2-HG at the end of a dosing interval), mean (RSD%): 89.8 (23.9); 46%
  Plasma 2-HG AUEC0-24, mean (RSD%): 1120 (51.8); 47 ng • h/mL
[2]
  reduction of mean trough bone marrow 2-HG concentrations (up to): up to 99%
[8]
  overall response rate (ORR): 41.6%
[4]
  time to steady-state PK based on Ctrough: ≤ 14 days
[4]; [17]
  Racc AUC0-24 (accumulation ratio based on AUC0-24), mean (SD): 1.38 (0.83); 24
  Racc Cmax (accumulation ratio based on Cmax), mean (SD): 1.21 (0.69); 30
[4]; [20]
  Racc AUC0-24 (accumulation ratio based on AUC0-24), mean (SD): 2.35 (1.2); 38
  Racc Cmax (accumulation ratio based on Cmax), mean (SD): 1.69 (0.71); 49
[9]; after multiple doses
  patients achieving a ≥90% reduction in plasma 2-HG concentrations: 71%
[9]
  reduction in bone marrow 2-HG concentrations: > 90%
[10]
  AUC parameters when coadministered with itraconazole: increased
  Cmax when coadministered with itraconazole: unaffected
[11]; ivosidenib 500 mg once daily single agent, after a single dose
  half-life: 93 h
[11]; ivosidenib 500 mg once daily single agent, after multiple doses
  accumulation ratio: ≈ 2 fold
[11]; ivosidenib 500 mg once daily single agent
  time to steady state based on observed Ctrough: ≤ 14 days
[11]; patients, phase 1 single-agent study
  ivosidenib clearance with concomitant moderate or strong CYP3A4 inhibitors: decreased
